Our source for the Ki and Activity values is ChEMBL document CHEMBL5614453 (ACS Med Chem Lett, 2024).

One assay addresses Carbonic anhydrase 4 (Homo sapiens, UniProt P22748). As to the kind of experiment: Inhibition of human CA4 preincubated for 15 mins by phenol red dye based stopped flow CO2 hydration assay.
Assay [1] deals with Mus musculus. The assay can be described thus: Antihyperalgesic activity in CFA induced CD-1 albino mouse assessed as inhibition of mechanical hyperalgesia by measuring paw withdrawal latency at 330 mg/kg, po measured after 20 to 100 mins by paw pressure test. The class given is functional, organism-based. Conditions: time 20-100 min. The procedure, abridged: (§1)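 Mechanical hyperalgesia measured by Paw Pressure test before dosing and every 20 min afterward, as paw-withdrawal latency (s). Values are means of 6 mice over 2 experimental sets; statistics vs pretest (0 min) and vs vehicle-treated controls.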

Assay [2] relates to Mus musculus. The assay can be described thus: Antihyperalgesic activity in CFA induced CD-1 albino mouse assessed as inhibition of mechanical hyperalgesia by measuring paw withdrawal latency at 220 mg/kg, po measured every 20 mins by paw pressure test. The class given is functional, organism-based. The procedure, abridged:
as §1

The next assay has as its target Carbonic anhydrase 2 (Homo sapiens, UniProt P00918). The assay can be described thus: Inhibition of human CA2 preincubated for 15 mins by phenol red dye based stopped flow CO2 hydration assay.
In assay [3] the test system is Mus musculus. The assay can be described thus: Antihyperalgesic activity in CFA induced CD-1 albino mouse assessed as inhibition of thermal hyperalgesia by measuring licking latency at 220 mg/kg, po measured every 20 mins by hot plate test. The class given is functional, organism-based. The procedure, abridged:
(§2)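 Hot plate test before dosing and every 20 min after. Time (s) to first hind-paw licking recorded. Mean of 6 mice from 2 experimental sets; compared with pretest (0 min) and vehicle controls.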
(In general: In hot-plate and tail-flick tests a longer latency is read as antinociception.)

The next assay deals with Carbonic anhydrase 1 (Homo sapiens, UniProt P00915). The assay can be described thus: Inhibition of human CA1 preincubated for 15 mins by phenol red dye based stopped flow CO2 hydration assay.
For assay [4], the system named is Mus musculus. As to the kind of experiment: Antihyperalgesic activity in CFA induced CD-1 albino mouse assessed as inhibition of thermal hyperalgesia by measuring licking latency at 330 mg/kg, po measured after 20 to 100 mins by hot plate test. The following applies: time 20-100 min. Type of assay: functional, organism-based. The procedure, abridged:
as §2

For assay [5], the system named is Mus musculus. The assay can be described thus: Antihyperalgesic activity in CFA induced CD-1 albino mouse assessed as inhibition of mechanical allodynia by measuring paw withdrawal threshold at 220 mg/kg, po measured every 20 mins by von frey test. The class given is functional, organism-based. The procedure, abridged: (§3)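 Von Frey testing before dosing and every 20 min afterward. Read-out is the weight (g) the animal tolerated on the paw. Mean of 6 mice from 2 experimental sets; compared with pretest (0 min) and with vehicle-treated controls.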

For assay [6], the system named is Mus musculus. As to the kind of experiment: Antihyperalgesic activity in CFA induced CD-1 albino mouse assessed as inhibition of mechanical allodynia by measuring paw withdrawal threshold at 330 mg/kg, po measured after 20 to 100 mins by von frey test. The class given is functional, organism-based. The following applies: time 20-100 min. The procedure, abridged:
as §3

The target of the next assay is Carbonic anhydrase 7 (Homo sapiens, UniProt P43166). The assay can be described thus: Inhibition of human CA7 preincubated for 15 mins by phenol red dye based stopped flow CO2 hydration assay.
The target in another assay is Carbonic anhydrase 12 (Homo sapiens, UniProt O43570). As to the kind of experiment: Inhibition of human CA12 preincubated for 15 mins by phenol red dye based stopped flow CO2 hydration assay.
Another assay concerns the target Carbonic anhydrase 9 (Homo sapiens, UniProt Q16790). As to the kind of experiment: Inhibition of human CA9 preincubated for 15 mins by phenol red dye based stopped flow CO2 hydration assay.
In assay [7] the test system is Mus musculus. As to the kind of experiment: Antihyperalgesic activity in CFA induced CD-1 albino mouse assessed as increase in pain threshold by measuring licking latency at 270 mg/kg, po measured after 40 mins by hot plate test. The class given is functional, organism-based. The procedure, abridged:
(§4)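 Mice received an intraplantar CFA injection, and vehicle-treated animals served as controls. Thermal hyperalgesia was measured by hot plate as time in s to the first hind-paw licking. Readings were taken before dosing and every 20 min afterwards. Values are the mean of 6 mice from 2 experimental sets.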

In assay [8] the test system is Mus musculus. As to the kind of experiment: Antihyperalgesic activity in CFA induced CD-1 albino mouse assessed as inhibition of mechanical allodynia by measuring paw withdrawal threshold at 270 to 405 mg/kg, po measured every 20 mins by von frey test. The class given is functional, organism-based. The following applies: dose 270-405 mg/kg.
In assay [9] the test system is Mus musculus. As to the kind of experiment: Antihyperalgesic activity in CFA induced CD-1 albino mouse assessed as increase in pain threshold by measuring paw withdrawal latency at 270 mg/kg, po measured after 40 mins by paw pressure test. The class given is functional. The procedure, abridged: (§5)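 Inflammatory pain was induced by intraplantar CFA, with vehicle-treated controls. Mechanical hyperalgesia was measured by paw pressure test as paw withdrawal latency (s), before dosing and every 20 min after. Values are the mean of 6 mice from 2 experimental sets.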

In assay [10] the test system is Mus musculus. The assay can be described thus: Antihyperalgesic activity in CFA induced CD-1 albino mouse assessed as increase in pain threshold by measuring licking latency at 405 mg/kg, po measured after 40 mins by hot plate test. Type of assay: functional, organism-based. The procedure, abridged:
as §4

For assay [11], the system named is Mus musculus. As to the kind of experiment: Antihyperalgesic activity in CFA induced CD-1 albino mouse assessed as inhibition of mechanical hyperalgesia by measuring paw withdrawal latency at 270 to 405 mg/kg, po measured every 20 mins by paw pressure test. The following applies: dose 270-405 mg/kg. Type of assay: functional, organism-based. In a few lines: as §5

Assay [12] concerns Mus musculus. The assay can be described thus: Antihyperalgesic activity in CFA induced CD-1 albino mouse assessed as increase in pain threshold by measuring paw withdrawal latency at 405 mg/kg, po measured after 40 mins by von frey test. The class given is functional, organism-based.
For assay [13], the system named is Mus musculus. The assay can be described thus: Antihyperalgesic activity in CFA induced CD-1 albino mouse assessed as increase in pain threshold by measuring paw withdrawal latency at 270 mg/kg, po measured after 40 mins by von frey test. The class given is functional. The procedure, abridged:
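Intraplantar CFA was used to induce inflammatory pain in mice, with vehicle-treated controls. Mechanical allodynia was measured by Von Frey test as the weight (g) tolerated on the paw, before dosing and every 20 min after. Values are the mean of 6 mice from 2 experimental sets.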

In assay [14] the test system is Mus musculus. As to the kind of experiment: Antihyperalgesic activity in CFA induced CD-1 albino mouse assessed as increase in pain threshold by measuring paw withdrawal latency at 405 mg/kg, po measured after 40 mins by paw pressure test. The class given is functional, organism-based. In a few lines:
as §5

In assay [15] the test system is Mus musculus. As to the kind of experiment: Antihyperalgesic activity in po dosed CFA induced CD-1 albino mouse assessed as inhibition of mechanical allodynia by measuring paw withdrawal threshold measured every 20 mins by von frey test. Type of assay: functional, organism-based. The following applies: dose 50-200 mg/kg. In a few lines:
as §3

Assay [16] concerns Mus musculus. As to the kind of experiment: Antihyperalgesic activity in CFA induced CD-1 albino mouse assessed as inhibition of mechanical hyperalgesia by measuring paw withdrawal latency at 50 to 200 mg/kg, po measured after 80 mins by paw pressure test. Type of assay: functional, organism-based. The following applies: dose 50-200 mg/kg. The procedure, abridged:
as §1

Assay [17] relates to Mus musculus. The assay can be described thus: Antihyperalgesic activity in CFA induced CD-1 albino mouse assessed as inhibition of mechanical allodynia by measuring paw withdrawal threshold at 50 to 200 mg/kg, po measured after 80 mins by von frey test. Conditions: dose 50-200 mg/kg. The class given is functional, organism-based. The procedure, abridged: as §3
Assay [18] relates to Mus musculus. As to the kind of experiment: Antihyperalgesic activity in CFA induced CD-1 albino mouse assessed as inhibition of thermal hyperalgesia by measuring licking latency at 50 to 200 mg/kg, po measured after 80 mins by hot plate test. The following applies: dose 50-200 mg/kg. The class given is functional, organism-based. The procedure, abridged:
as §2

The subject of assay [19] is Mus musculus. The assay can be described thus: Antihyperalgesic activity in CFA induced CD-1 albino mouse assessed as inhibition of thermal hyperalgesia by measuring licking latency at 50 to 200 mg/kg, po measured after 40 mins by hot plate test. The class given is functional, organism-based. Conditions: dose 50-200 mg/kg. In a few lines:
as §2

In assay [20] the test system is Mus musculus. The assay can be described thus: Antihyperalgesic activity in CFA induced CD-1 albino mouse assessed as inhibition of mechanical allodynia by measuring paw withdrawal threshold at 50 to 200 mg/kg, po measured after 40 mins by von frey test. The class given is functional, organism-based. Conditions: dose 50-200 mg/kg. The procedure, abridged: as §3

For assay [21], the system named is Mus musculus. As to the kind of experiment: Antihyperalgesic activity in po dosed CFA induced CD-1 albino mouse assessed as inhibition of thermal hyperalgesia by measuring licking latency measured every 20 mins by hot plate test. Type of assay: functional, organism-based. Conditions: dose 50-200 mg/kg. The procedure, abridged: as §2
Assay [22] relates to Mus musculus. As to the kind of experiment: Antihyperalgesic activity in CFA induced CD-1 albino mouse assessed as inhibition of mechanical hyperalgesia by measuring paw withdrawal latency at 50 to 200 mg/kg, po measured after 40 mins by paw pressure test. Conditions: dose 50-200 mg/kg. The class given is functional, organism-based. The procedure, abridged: as §1
The test system of assay [23] is Mus musculus. As to the kind of experiment: Antihyperalgesic activity in po dosed CFA induced CD-1 albino mouse assessed as inhibition of mechanical hyperalgesia by measuring paw withdrawal latency measured every 20 mins by paw pressure test. Type of assay: functional, organism-based. The following applies: dose 50-200 mg/kg. In a few lines:
as §1

The structures appear in SMILES notation. Active and inactive are the calls of the source.

Chain of Carbonic anhydrase 1 (P00915 whole entry): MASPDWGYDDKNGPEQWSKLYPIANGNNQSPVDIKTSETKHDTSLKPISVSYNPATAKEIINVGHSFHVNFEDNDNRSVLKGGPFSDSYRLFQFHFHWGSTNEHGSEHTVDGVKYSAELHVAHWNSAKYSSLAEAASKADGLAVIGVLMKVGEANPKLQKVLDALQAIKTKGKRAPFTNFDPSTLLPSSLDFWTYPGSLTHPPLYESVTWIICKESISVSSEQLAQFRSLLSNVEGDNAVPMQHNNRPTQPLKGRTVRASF
Chain of Carbonic anhydrase 4 (P22748 whole entry): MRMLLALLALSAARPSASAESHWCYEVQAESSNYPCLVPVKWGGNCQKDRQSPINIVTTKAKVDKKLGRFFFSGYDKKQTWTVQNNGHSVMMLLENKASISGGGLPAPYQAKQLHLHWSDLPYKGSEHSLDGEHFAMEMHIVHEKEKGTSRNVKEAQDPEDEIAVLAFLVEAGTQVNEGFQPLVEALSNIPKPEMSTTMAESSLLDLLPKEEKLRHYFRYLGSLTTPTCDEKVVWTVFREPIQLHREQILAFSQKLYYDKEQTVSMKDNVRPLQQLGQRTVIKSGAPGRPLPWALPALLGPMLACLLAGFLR
Chain of Carbonic anhydrase 12 (O43570 whole entry): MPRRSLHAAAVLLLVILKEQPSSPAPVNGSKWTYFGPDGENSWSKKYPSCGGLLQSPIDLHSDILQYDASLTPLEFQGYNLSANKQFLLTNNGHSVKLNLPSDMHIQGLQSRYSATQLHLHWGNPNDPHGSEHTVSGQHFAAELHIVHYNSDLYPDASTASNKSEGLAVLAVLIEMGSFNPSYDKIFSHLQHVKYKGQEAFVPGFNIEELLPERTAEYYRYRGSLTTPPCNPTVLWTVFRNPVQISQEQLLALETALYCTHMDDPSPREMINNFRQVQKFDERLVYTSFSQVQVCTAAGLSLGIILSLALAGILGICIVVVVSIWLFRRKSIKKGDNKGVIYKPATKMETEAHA
Chain of Carbonic anhydrase 7 (P43166 whole entry): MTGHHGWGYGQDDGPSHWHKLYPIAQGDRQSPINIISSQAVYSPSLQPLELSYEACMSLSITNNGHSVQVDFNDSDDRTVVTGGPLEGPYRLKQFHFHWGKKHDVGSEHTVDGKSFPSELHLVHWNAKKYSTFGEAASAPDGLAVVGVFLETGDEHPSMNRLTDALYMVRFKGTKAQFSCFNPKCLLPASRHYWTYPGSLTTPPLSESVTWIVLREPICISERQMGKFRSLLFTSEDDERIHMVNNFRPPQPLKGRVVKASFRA

What is called Ki is the dissociation constant of the complex between target and ligand, obtained from inhibition or displacement. Higher therefore signals lower affinity. `CC(=O)Sc1ccccc1C(=O)O`: the Ki at Carbonic anhydrase 4 is 77.3 µM; at Carbonic anhydrase 2 it was 64.3 µM; on Carbonic anhydrase 1, 72.5 µM; on Carbonic anhydrase 7, 18.5 µM; at Carbonic anhydrase 12, 14 µM; on Carbonic anhydrase 9 it was 10.9 µM. In addition, the outcome in the assay on Mus musculus [1], in the assay with Mus musculus [2], in the assay on Mus musculus [3], in the assay with Mus musculus [4], in the assay with Mus musculus [5] and in the assay with Mus musculus [6] was Active.

With `CC(=O)[Se]c1ccccc1C(=O)O`, the outcome in the assay with Mus musculus [7], in the assay on Mus musculus [8] and with Mus musculus [11] was Active. In addition, the Ki was determined as 48 µM on Carbonic anhydrase 4; 32 µM on Carbonic anhydrase 2; 5.2 µM at Carbonic anhydrase 1; 5.2 µM at Carbonic anhydrase 7; 8.2 µM on Carbonic anhydrase 12; 1.4 µM at Carbonic anhydrase 9. For the same compound, the Activity in the assay on Mus musculus [9] and in the assay with Mus musculus [13] was over 50% in each case. In addition, the result in the assay on Mus musculus [10], in the assay with Mus musculus [12] and with Mus musculus [14] was inactive.

`CC(=O)Oc1ccccc1C(=O)O` [ASPIRIN]: the Activity entry with Mus musculus [15], in the assay on Mus musculus [21] and with Mus musculus [23] was “Dose-Dependent Effect” in each case. For the same compound, the inhibition constant (Ki) at Carbonic anhydrase 4, at Carbonic anhydrase 1, on Carbonic anhydrase 7, at Carbonic anhydrase 12 and on Carbonic anhydrase 9 was over 100 µM throughout. Moreover, the outcome with Mus musculus [16], in the assay with Mus musculus [17] and in the assay on Mus musculus [18] was inactive. Further, the result in the assay on Mus musculus [19], with Mus musculus [20] and in the assay with Mus musculus [22] was Active.
